Test results as given in ChEMBL document CHEMBL5303300, “EUbOPEN Chemogenomics Library - Multiplex” (2023).
Several values for one entry are separate records, joined by “and”; a condition that tells them apart may be missing. Equal entries are not always repeated.

Key:
Assay type in all cases: toxicity, cell-based
Fibroblast = assay: Multiplex assay against human fibroblast; settings: number of replicates 2
Outline: (§1)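 Live cells carried four stains from seeding: Hoechst33342, BioTracker Green Microtubule Cytoskeleton Dye, MitoTracker Red and Annexin V Alexa Fluor 680. They were imaged on a CQ1 microscope at 37°C and 5% CO2 after compound addition. Using CellPathfinder machine-learning gating, cells were split into Hoechst high-intensity objects or normal cells, normal cells into healthy, pyknosed or fragmented nuclei, and pyknosed cells into mitotic or apoptotic; tubulin, mitochondrial-mass and membrane-permeability phenotypes are per cents of healthy-nucleus cells.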

HEK-293T = assay: Multiplex assay against HEK293T; settings: human, number of replicates 2; outline: as §1
U2OS = assay: Multiplex assay against U2OS; settings: human, number of replicates 2; outline: as §1
[1] = 12 h, 1 µM, compound concentration 1 uM
[2] = 12 h, 10 µM, compound concentration 10 uM
[3] = 24 h, 1 µM, compound concentration 1 uM
[4] = 24 h, 10 µM, compound concentration 10 uM
[5] = 48 h, 1 µM, compound concentration 1 uM
[6] = 48 h, 10 µM, compound concentration 10 uM

## Cc1cc(-c2cnc(N)c3c(-c4ccc5scnc5c4)csc23)n(C)n1
Fibroblast; [1]
  Population Apoptotic (%): 48% and 40%
  Population Fragmented Nuclei (%): 9% and 10%
  Population Healthy Nuclei (%): 77% and 62%
  Population Hoechst High Intensity Objects (%): 0%
  Population Membrane Permeable-Phenotype (%): 4% and 10%
  Population Mitochondria Different-Phenotype (%): 0% and 2%
  Population Mitotic Cells (%): 51% and 60%
  Population Normal (%): 100%
  Population Pyknosed Nuclei (%): 12% and 26%
  Population Tubulin-Different-Phenotype (%): 14% and 15%
  Total Cell Count: 224 and 187
Fibroblast; [2]
  Population Apoptotic (%): 66% and 51%
  Population Fragmented Nuclei (%): 23%
  Population Healthy Nuclei (%): 61% and 62%
  Population Hoechst High Intensity Objects (%): 0%
  Population Membrane Permeable-Phenotype (%): 12% and 20%
  Population Mitochondria Different-Phenotype (%): 2% and 0%
  Population Mitotic Cells (%): 33% and 48%
  Population Normal (%): 99% and 100%
  Population Pyknosed Nuclei (%): 15% and 14%
  Population Tubulin-Different-Phenotype (%): 76% and 56%
  Total Cell Count: 240 and 224
Fibroblast; [3]
  Population Apoptotic (%): 50% and 60%
  Population Fragmented Nuclei (%): 13% and 10%
  Population Healthy Nuclei (%): 75% and 64%
  Population Hoechst High Intensity Objects (%): 0%
  Population Membrane Permeable-Phenotype (%): 1% and 6%
  Population Mitochondria Different-Phenotype (%): 0% and 3%
  Population Mitotic Cells (%): 50% and 39%
  Population Normal (%): 100%
  Population Pyknosed Nuclei (%): 11% and 25%
  Population Tubulin-Different-Phenotype (%): 10% and 13%
  Total Cell Count: 253 and 187
Fibroblast; [4]
  Population Apoptotic (%): 68% and 59%
  Population Fragmented Nuclei (%): 27%
  Population Healthy Nuclei (%): 62% and 60%
  Population Hoechst High Intensity Objects (%): 0%
  Population Membrane Permeable-Phenotype (%): 10% and 15%
  Population Mitochondria Different-Phenotype (%): 1%
  Population Mitotic Cells (%): 32% and 40%
  Population Normal (%): 100%
  Population Pyknosed Nuclei (%): 9% and 12%
  Population Tubulin-Different-Phenotype (%): 74% and 46%
  Total Cell Count: 254 and 259
Fibroblast; [5]
  Population Apoptotic (%): 71% and 61%
  Population Fragmented Nuclei (%): 10% and 14%
  Population Healthy Nuclei (%): 83% and 67%
  Population Hoechst High Intensity Objects (%): 0%
  Population Membrane Permeable-Phenotype (%): 4% and 9%
  Population Mitochondria Different-Phenotype (%): 1% and 3%
  Population Mitotic Cells (%): 28% and 38%
  Population Normal (%): 100%
  Population Pyknosed Nuclei (%): 6% and 17%
  Population Tubulin-Different-Phenotype (%): 8% and 13%
  Total Cell Count: 221 and 189
Fibroblast; [6]
  Population Apoptotic (%): 66% and 72%
  Population Fragmented Nuclei (%): 31% and 29%
  Population Healthy Nuclei (%): 59% and 61%
  Population Hoechst High Intensity Objects (%): 0%
  Population Membrane Permeable-Phenotype (%): 6% and 9%
  Population Mitochondria Different-Phenotype (%): 1%
  Population Mitotic Cells (%): 33% and 27%
  Population Normal (%): 100%
  Population Pyknosed Nuclei (%): 9% and 8%
  Population Tubulin-Different-Phenotype (%): 71% and 54%
  Total Cell Count: 257 and 251
HEK-293T; [1]
  Population Apoptotic (%): 53% and 52%
  Population Fragmented Nuclei (%): 5% and 2%
  Population Healthy Nuclei (%): 81% and 85%
  Population Hoechst High Intensity Objects (%): 7% and 6%
  Population Membrane Permeable-Phenotype (%): 3% and 1%
  Population Mitochondria Different-Phenotype (%): 21% and 11%
  Population Mitotic Cells (%): 46% and 47%
  Population Normal (%): 92% and 93%
  Population Pyknosed Nuclei (%): 13% and 11%
  Population Tubulin-Different-Phenotype (%): 61% and 56%
  Total Cell Count: 648 and 641
HEK-293T; [2]
  Population Apoptotic (%): 45% and 68%
  Population Fragmented Nuclei (%): 4% and 3%
  Population Healthy Nuclei (%): 77% and 84%
  Population Hoechst High Intensity Objects (%): 17% and 13%
  Population Membrane Permeable-Phenotype (%): 4% and 2%
  Population Mitochondria Different-Phenotype (%): 59% and 57%
  Population Mitotic Cells (%): 54% and 31%
  Population Normal (%): 82% and 86%
  Population Pyknosed Nuclei (%): 17% and 12%
  Population Tubulin-Different-Phenotype (%): 92% and 91%
  Total Cell Count: 429 and 378
HEK-293T; [3]
  Population Apoptotic (%): 49% and 53%
  Population Fragmented Nuclei (%): 7% and 6%
  Population Healthy Nuclei (%): 85% and 86%
  Population Hoechst High Intensity Objects (%): 8% and 9%
  Population Membrane Permeable-Phenotype (%): 3% and 1%
  Population Mitochondria Different-Phenotype (%): 10% and 4%
  Population Mitotic Cells (%): 50% and 46%
  Population Normal (%): 91% and 90%
  Population Pyknosed Nuclei (%): 7%
  Population Tubulin-Different-Phenotype (%): 38% and 39%
  Total Cell Count: 943 and 990
HEK-293T; [4]
  Population Apoptotic (%): 56% and 69%
  Population Fragmented Nuclei (%): 6% and 3%
  Population Healthy Nuclei (%): 79% and 82%
  Population Hoechst High Intensity Objects (%): 17% and 13%
  Population Membrane Permeable-Phenotype (%): 2% and 1%
  Population Mitochondria Different-Phenotype (%): 65%
  Population Mitotic Cells (%): 43% and 30%
  Population Normal (%): 82% and 86%
  Population Pyknosed Nuclei (%): 14%
  Population Tubulin-Different-Phenotype (%): 94% and 92%
  Total Cell Count: 457 and 429
HEK-293T; [5]
  Population Apoptotic (%): 17% and 10%
  Population Fragmented Nuclei (%): 14% and 9%
  Population Healthy Nuclei (%): 83% and 86%
  Population Hoechst High Intensity Objects (%): 9% and 10%
  Population Membrane Permeable-Phenotype (%): 6% and 2%
  Population Mitochondria Different-Phenotype (%): 0%
  Population Mitotic Cells (%): 82% and 89%
  Population Normal (%): 90% and 89%
  Population Pyknosed Nuclei (%): 2% and 4%
  Population Tubulin-Different-Phenotype (%): 19%
  Total Cell Count: 2410 and 2184
HEK-293T; [6]
  Population Apoptotic (%): 62% and 80%
  Population Fragmented Nuclei (%): 9%
  Population Healthy Nuclei (%): 85% and 84%
  Population Hoechst High Intensity Objects (%): 17%
  Population Membrane Permeable-Phenotype (%): 7% and 2%
  Population Mitochondria Different-Phenotype (%): 24% and 30%
  Population Mitotic Cells (%): 37% and 20%
  Population Normal (%): 82%
  Population Pyknosed Nuclei (%): 5%
  Population Tubulin-Different-Phenotype (%): 89% and 92%
  Total Cell Count: 772 and 677
U2OS; [1]
  Population Apoptotic (%): 50% and 66%
  Population Fragmented Nuclei (%): 8% and 7%
  Population Healthy Nuclei (%): 86% and 83%
  Population Hoechst High Intensity Objects (%): 0%
  Population Membrane Permeable-Phenotype (%): 0% and 1%
  Population Mitochondria Different-Phenotype (%): 0%
  Population Mitotic Cells (%): 50% and 33%
  Population Normal (%): 100%
  Population Pyknosed Nuclei (%): 4% and 8%
  Population Tubulin-Different-Phenotype (%): 75% and 76%
  Total Cell Count: 46 and 136
U2OS; [2]
  Population Apoptotic (%): 66% and 65%
  Population Healthy Nuclei (%): 56% and 80%
  Population Hoechst High Intensity Objects (%): 0%
  Population Membrane Permeable-Phenotype (%): 8% and 11%
  Population Mitochondria Different-Phenotype (%): 17% and 15%
  Population Mitotic Cells (%): 33% and 34%
  Population Normal (%): 100%
  Population Pyknosed Nuclei (%): 24% and 13%
  Population Tubulin-Different-Phenotype (%): 51% and 38%
U2OS; [3]
  Population Apoptotic (%): 50% and 55%
  Population Fragmented Nuclei (%): 5% and 4%
  Population Healthy Nuclei (%): 87% and 86%
  Population Hoechst High Intensity Objects (%): 0%
  Population Membrane Permeable-Phenotype (%): 0% and 1%
  Population Mitochondria Different-Phenotype (%): 0%
  Population Mitotic Cells (%): 50% and 44%
  Population Normal (%): 100% and 99%
  Population Pyknosed Nuclei (%): 7% and 8%
  Population Tubulin-Different-Phenotype (%): 85% and 83%
U2OS; [4]
  Population Apoptotic (%): 76% and 84%
  Population Healthy Nuclei (%): 56% and 80%
  Population Hoechst High Intensity Objects (%): 1% and 0%
  Population Membrane Permeable-Phenotype (%): 8% and 7%
  Population Mitochondria Different-Phenotype (%): 29% and 19%
  Population Mitotic Cells (%): 23% and 15%
  Population Normal (%): 98% and 99%
  Population Pyknosed Nuclei (%): 25% and 15%
  Population Tubulin-Different-Phenotype (%): 42% and 36%
U2OS; [5]
  Population Apoptotic (%): 50% and 60%
  Population Fragmented Nuclei (%): 1% and 5%
  Population Healthy Nuclei (%): 90% and 86%
  Population Hoechst High Intensity Objects (%): 0%
  Population Membrane Permeable-Phenotype (%): 1%
  Population Mitochondria Different-Phenotype (%): 1%
  Population Mitotic Cells (%): 50% and 39%
  Population Normal (%): 100%
  Population Pyknosed Nuclei (%): 7%
  Population Tubulin-Different-Phenotype (%): 81% and 83%
U2OS; [6]
  Population Apoptotic (%): 73% and 82%
  Population Fragmented Nuclei (%): 12% and 5%
  Population Healthy Nuclei (%): 52% and 78%
  Population Hoechst High Intensity Objects (%): 2% and 0%
  Population Membrane Permeable-Phenotype (%): 7%
  Population Mitochondria Different-Phenotype (%): 19% and 13%
  Population Mitotic Cells (%): 26% and 17%
  Population Normal (%): 97% and 99%
  Population Pyknosed Nuclei (%): 35% and 15%
  Population Tubulin-Different-Phenotype (%): 41% and 33%
